Experimental findings from ChEMBL document CHEMBL1152541, “Staurosporine tethered peptide ligands that target cAMP-dependent protein kinase (PKA): optimization and selectivity profiling” (Bioorg Med Chem, 2009) are described below.

*1 amine or outer side, *2 acyl side, *3 side chain or, on linkers, in order; H or OH if unused. Where a SMILES comes first, the peptide text is derived from it. Bridges are numbered along the chain shown (N, C = ends). [ ]: non-standard residue; d: D form. The star is where a group is joined. Staurosporine = CO[C@@H]1[C@H](N(C)*)C[C@H]2O[C@]1(C)n1c3ccccc3c3c4c(c5c6ccccc6n2c5c31)C(=O)NC4; Suc = O=C(CCC(=O)[*:2])[*:1]; Dap = NC[C@H](N)C(=O)O; βAla = NCCC(=O)O

Test [1] concerns the target Phosphatidylinositol 4,5-bisphosphate 3-kinase catalytic subunit alpha isoform (Homo sapiens) (UniProt P42336). In words: Binding affinity to human PIK3Calpha at 500 nM by cell-based competition binding assay relative to control in presence of DTT.
Test [2] concerns the target Mitogen-activated protein kinase 8 (Homo sapiens) (UniProt P45983). Kind of test: Binding affinity to human JNK1 at 500 nM by cell-based competition binding assay relative to control in presence of DTT. Put shortly:
(§1)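 Competition binding screen (Ambit) across a panel of 90 kinases, scoring test ligand displacement of each kinase's binding relative to control. The screen ran under reducing conditions with 7.5 mM DTT.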

For test [3], the target named is Serine/threonine-protein kinase PLK3 (Homo sapiens) (UniProt Q9H4B4). In words: Binding affinity to human PLK3 at 500 nM by cell-based competition binding assay relative to control in presence of DTT.
Chain of Serine/threonine-protein kinase PLK3 (Homo sapiens) (Q9H4B4 whole entry, looked up): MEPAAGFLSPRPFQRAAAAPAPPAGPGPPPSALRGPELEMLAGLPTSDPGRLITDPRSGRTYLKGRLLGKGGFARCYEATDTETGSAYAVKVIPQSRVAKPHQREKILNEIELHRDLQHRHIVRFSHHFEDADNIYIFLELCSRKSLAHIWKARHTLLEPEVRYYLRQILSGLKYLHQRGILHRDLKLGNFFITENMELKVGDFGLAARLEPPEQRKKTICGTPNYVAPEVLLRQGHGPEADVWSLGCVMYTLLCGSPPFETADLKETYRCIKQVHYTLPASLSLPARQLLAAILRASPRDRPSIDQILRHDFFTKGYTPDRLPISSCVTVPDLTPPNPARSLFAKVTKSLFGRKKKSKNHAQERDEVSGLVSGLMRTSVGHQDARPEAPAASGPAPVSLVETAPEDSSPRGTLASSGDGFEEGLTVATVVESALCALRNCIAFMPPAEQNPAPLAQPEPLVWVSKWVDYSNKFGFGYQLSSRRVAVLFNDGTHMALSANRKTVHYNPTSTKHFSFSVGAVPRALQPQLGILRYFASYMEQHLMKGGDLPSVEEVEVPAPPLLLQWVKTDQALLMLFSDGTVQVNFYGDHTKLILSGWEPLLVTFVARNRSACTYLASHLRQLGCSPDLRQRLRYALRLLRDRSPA
Test [4] addresses Hepatocyte growth factor receptor (Homo sapiens) (UniProt P08581). In words: Binding affinity to human MET at 500 nM by cell-based competition binding assay relative to control in presence of DTT.
For test [5], the target named is RAC-beta serine/threonine-protein kinase (Homo sapiens) (UniProt P31751). Kind of test: Binding affinity to human AKT2 at 500 nM by cell-based competition binding assay relative to control in presence of DTT. Put shortly: (§2)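 Kinase binding profiling ran on a commercial (Ambit) competitive binding screen against a panel of 90 kinases. The screen used reducing conditions with 7.5 mM DTT. To withstand the DTT, the bivalent ligand was tested as its amide isostere, with the disulfide replaced. A staurosporine derivative carrying a 3 β-alanine linker was run as the reference compound.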
Chain of RAC-beta serine/threonine-protein kinase (Homo sapiens) (P31751 whole entry): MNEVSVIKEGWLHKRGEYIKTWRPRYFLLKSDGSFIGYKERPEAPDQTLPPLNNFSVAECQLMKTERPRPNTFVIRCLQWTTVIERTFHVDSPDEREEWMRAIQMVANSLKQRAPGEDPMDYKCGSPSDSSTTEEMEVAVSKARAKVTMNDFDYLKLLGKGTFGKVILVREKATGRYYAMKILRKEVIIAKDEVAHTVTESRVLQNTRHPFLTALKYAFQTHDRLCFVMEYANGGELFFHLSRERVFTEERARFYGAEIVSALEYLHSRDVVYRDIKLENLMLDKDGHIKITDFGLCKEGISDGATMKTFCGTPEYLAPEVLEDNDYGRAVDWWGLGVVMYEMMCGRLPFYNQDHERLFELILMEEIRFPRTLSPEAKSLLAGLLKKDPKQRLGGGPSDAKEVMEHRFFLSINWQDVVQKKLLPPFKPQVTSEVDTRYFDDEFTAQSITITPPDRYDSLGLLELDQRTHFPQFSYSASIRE

Test [6] has as its target Casein kinase I isoform gamma-2 (Homo sapiens) (UniProt P78368). In words: Binding affinity to human CSNK1G2 at 500 nM by cell-based competition binding assay relative to control in presence of DTT. Put shortly:
(§3)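 Commercial (Ambit) competitive kinase-binding panel of 90 kinases measured the binding profile. Run under reducing conditions of 7.5 mM DTT. Binding is expressed relative to control.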

The target of test [7] is T1, Tyrosine-protein kinase JAK3 (Homo sapiens) (UniProt P52333).
T1 sequence (whole entry): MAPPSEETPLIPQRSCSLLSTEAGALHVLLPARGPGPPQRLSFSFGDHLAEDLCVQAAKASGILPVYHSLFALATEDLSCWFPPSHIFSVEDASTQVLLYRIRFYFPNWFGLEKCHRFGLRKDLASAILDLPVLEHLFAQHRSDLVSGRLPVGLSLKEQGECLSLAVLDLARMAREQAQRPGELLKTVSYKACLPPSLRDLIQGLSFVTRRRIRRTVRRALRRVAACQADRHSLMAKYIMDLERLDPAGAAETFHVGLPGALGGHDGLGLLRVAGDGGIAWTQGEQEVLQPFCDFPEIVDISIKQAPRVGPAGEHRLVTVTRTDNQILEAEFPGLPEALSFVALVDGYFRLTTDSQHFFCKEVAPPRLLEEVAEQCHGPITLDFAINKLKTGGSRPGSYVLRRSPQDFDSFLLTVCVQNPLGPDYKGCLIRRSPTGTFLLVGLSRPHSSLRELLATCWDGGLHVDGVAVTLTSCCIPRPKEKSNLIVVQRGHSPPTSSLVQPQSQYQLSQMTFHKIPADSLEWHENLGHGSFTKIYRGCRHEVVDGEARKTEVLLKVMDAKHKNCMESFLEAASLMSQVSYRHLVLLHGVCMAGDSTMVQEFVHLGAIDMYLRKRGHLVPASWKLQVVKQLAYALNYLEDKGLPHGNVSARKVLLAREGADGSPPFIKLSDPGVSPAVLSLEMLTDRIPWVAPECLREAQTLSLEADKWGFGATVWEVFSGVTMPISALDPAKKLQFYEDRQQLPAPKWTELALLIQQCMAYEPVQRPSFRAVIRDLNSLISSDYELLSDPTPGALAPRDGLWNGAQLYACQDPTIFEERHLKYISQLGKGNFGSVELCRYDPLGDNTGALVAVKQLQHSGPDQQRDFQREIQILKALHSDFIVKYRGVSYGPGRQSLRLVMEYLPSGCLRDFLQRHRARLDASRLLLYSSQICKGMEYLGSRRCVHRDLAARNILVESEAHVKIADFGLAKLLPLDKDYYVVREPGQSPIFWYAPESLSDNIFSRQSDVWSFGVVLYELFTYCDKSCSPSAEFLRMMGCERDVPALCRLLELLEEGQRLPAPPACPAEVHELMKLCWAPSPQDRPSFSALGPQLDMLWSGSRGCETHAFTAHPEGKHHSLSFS
Kind of test: Binding affinity to human JAK3 kinase domain 2 at 200 nM by cell-based competition binding assay relative to control in presence of DTT. Put shortly: as §1

In test [8] the target is Insulin-like growth factor 1 receptor (Homo sapiens) (UniProt P08069). Kind of test: Binding affinity to human IGF1R at 200 nM by cell-based competition binding assay relative to control in presence of DTT. Put shortly:
as §1

In test [9] the test system is Serine/threonine-protein kinase B-raf (Homo sapiens), P15056 [V600E]. In words: Binding affinity to human BRAF V600E mutant at 200 nM by cell-based competition binding assay relative to control in presence of DTT. Put shortly:
as §2

Test [10] concerns the target Mitogen-activated protein kinase 9 (Homo sapiens) (UniProt P45984). In words: Binding affinity to human JNK2 at 200 nM by cell-based competition binding assay relative to control in presence of DTT. Put shortly:
as §1

In test [11] the target is Atypical kinase COQ8A, mitochondrial (Homo sapiens) (UniProt Q8NI60). Kind of test: Binding affinity to human ADCK3 at 200 nM by cell-based competition binding assay relative to control in presence of DTT. Put shortly:
as §2

The target of test [12] is Ephrin type-A receptor 2 (Homo sapiens) (UniProt P29317). In words: Binding affinity to human EPHA2 at 200 nM by cell-based competition binding assay relative to control in presence of DTT. Put shortly: as §3
Test [13] deals with Casein kinase I isoform delta (Homo sapiens) (UniProt P48730). In words: Binding affinity to human CSNK1D at 50 nM by cell-based competition binding assay relative to control in presence of DTT. Put shortly: as §3
Chain of Casein kinase I isoform delta (Homo sapiens) (P48730 whole entry, looked up, the tested form may be a part, canonical isoform): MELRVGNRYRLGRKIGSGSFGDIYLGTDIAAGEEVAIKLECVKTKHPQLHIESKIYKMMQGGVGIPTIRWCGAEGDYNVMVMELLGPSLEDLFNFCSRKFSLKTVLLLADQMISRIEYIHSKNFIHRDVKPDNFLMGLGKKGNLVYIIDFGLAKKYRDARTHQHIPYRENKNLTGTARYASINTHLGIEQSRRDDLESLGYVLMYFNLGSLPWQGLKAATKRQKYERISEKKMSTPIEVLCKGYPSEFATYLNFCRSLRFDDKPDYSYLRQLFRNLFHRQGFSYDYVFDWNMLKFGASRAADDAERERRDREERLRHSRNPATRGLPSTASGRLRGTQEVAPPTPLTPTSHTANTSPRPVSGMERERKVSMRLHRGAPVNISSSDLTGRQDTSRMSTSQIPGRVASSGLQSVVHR
Test [14] deals with T1, Tyrosine-protein kinase JAK3 (Homo sapiens). In words: Binding affinity to human JAK3 kinase domain 2 at 50 nM by cell-based competition binding assay relative to control in presence of DTT. Put shortly: as §1
In test [15] the target is RAC-alpha serine/threonine-protein kinase (Homo sapiens) (UniProt P31749). In words: Binding affinity to human AKT1 at 50 nM by cell-based competition binding assay relative to control in presence of DTT. Put shortly:
as §2

Test [16] addresses MAP kinase-interacting serine/threonine-protein kinase 2 (Homo sapiens) (UniProt Q9HBH9). Kind of test: Binding affinity to human MKNK2 at 50 nM by cell-based competition binding assay relative to control in presence of DTT.
Test [17] concerns the target RAC-beta serine/threonine-protein kinase (Homo sapiens) (UniProt P31751). Kind of test: Binding affinity to human AKT2 at 50 nM by cell-based competition binding assay relative to control in presence of DTT. Put shortly:
as §2

Test [18] addresses Mitogen-activated protein kinase 11 (Homo sapiens) (UniProt Q15759). In words: Binding affinity to human p38beta at 50 nM by cell-based competition binding assay relative to control in presence of DTT.
Test [19] deals with Tyrosine-protein kinase BTK (Homo sapiens) (UniProt Q06187). Kind of test: Binding affinity to human BTK at 50 nM by cell-based competition binding assay relative to control in presence of DTT. Put shortly:
as §2

Chain of Atypical kinase COQ8A, mitochondrial (Homo sapiens) (Q8NI60 163-647 limits assumed): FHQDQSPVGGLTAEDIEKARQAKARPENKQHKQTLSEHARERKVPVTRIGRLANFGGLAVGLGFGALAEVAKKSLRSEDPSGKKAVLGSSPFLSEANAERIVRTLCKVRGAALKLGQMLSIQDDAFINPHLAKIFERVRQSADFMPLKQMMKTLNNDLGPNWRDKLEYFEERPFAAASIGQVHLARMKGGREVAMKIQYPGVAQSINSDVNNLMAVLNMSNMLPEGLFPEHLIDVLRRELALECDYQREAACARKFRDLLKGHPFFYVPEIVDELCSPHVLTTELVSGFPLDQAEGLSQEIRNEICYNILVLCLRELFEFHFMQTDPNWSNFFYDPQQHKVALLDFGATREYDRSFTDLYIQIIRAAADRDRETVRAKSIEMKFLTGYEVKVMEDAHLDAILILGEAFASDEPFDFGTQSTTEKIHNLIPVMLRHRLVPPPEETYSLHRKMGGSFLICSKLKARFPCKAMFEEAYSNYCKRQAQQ
Chain of Mitogen-activated protein kinase 8 (Homo sapiens) (P45983 whole entry): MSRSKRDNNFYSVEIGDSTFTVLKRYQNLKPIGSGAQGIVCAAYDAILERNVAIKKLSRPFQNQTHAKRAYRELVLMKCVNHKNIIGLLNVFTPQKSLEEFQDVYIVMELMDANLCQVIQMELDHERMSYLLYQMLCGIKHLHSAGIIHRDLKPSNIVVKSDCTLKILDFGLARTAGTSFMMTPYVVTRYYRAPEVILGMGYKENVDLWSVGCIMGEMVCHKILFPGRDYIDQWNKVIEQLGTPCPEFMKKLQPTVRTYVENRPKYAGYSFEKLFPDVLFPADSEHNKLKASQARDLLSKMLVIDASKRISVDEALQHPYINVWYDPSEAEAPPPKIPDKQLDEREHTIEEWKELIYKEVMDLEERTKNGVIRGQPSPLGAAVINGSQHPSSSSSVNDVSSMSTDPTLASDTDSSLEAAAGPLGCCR
Chain of Hepatocyte growth factor receptor (Homo sapiens) (P08581 whole entry): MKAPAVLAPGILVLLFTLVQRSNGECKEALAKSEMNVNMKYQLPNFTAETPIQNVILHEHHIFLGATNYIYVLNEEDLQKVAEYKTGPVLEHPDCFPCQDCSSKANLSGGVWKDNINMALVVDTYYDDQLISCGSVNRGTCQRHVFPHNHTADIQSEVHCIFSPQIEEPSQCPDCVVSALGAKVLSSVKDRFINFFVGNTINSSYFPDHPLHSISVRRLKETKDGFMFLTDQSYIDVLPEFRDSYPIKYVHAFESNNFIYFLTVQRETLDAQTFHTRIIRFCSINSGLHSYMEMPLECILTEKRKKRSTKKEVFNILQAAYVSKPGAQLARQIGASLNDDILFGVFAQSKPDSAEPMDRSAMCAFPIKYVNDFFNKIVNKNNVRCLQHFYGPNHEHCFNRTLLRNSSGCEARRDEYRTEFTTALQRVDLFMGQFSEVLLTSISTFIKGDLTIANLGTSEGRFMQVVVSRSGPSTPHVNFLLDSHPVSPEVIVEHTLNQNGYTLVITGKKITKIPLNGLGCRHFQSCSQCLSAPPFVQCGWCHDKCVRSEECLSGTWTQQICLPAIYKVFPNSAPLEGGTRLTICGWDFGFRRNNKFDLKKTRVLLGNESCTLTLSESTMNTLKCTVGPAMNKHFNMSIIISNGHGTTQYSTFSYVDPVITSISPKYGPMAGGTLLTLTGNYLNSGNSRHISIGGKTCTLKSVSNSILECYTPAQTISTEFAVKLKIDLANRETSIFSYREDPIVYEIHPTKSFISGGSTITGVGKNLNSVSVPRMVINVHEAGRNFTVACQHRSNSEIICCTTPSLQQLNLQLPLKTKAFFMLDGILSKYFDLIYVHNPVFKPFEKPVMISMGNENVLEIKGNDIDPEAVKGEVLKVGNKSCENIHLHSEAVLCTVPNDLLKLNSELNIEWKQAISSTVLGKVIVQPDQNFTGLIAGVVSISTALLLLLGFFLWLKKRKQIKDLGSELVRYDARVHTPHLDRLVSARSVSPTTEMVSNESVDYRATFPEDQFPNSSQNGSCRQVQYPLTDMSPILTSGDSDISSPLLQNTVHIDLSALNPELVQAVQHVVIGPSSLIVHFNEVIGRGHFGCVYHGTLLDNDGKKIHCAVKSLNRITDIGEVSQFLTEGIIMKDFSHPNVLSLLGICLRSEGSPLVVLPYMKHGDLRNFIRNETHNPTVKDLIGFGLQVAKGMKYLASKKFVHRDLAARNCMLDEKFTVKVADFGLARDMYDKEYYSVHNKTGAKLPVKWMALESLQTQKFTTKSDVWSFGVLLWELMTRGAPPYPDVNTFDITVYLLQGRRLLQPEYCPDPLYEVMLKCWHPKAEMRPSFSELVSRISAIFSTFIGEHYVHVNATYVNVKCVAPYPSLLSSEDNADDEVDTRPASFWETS
Chain of MAP kinase-interacting serine/threonine-protein kinase 2 (Homo sapiens) (Q9HBH9 whole entry, looked up): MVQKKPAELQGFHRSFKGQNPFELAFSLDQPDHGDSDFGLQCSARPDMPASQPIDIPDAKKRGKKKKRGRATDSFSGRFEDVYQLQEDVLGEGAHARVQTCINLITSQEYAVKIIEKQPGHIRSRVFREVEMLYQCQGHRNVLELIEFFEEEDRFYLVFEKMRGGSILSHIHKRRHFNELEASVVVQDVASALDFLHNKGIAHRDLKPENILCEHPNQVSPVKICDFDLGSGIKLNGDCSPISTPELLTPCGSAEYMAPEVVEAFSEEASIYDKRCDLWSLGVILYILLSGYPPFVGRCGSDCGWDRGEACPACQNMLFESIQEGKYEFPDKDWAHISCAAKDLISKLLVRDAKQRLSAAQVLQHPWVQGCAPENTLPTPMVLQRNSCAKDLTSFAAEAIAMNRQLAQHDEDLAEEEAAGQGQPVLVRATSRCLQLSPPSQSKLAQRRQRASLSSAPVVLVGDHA
Chain of Mitogen-activated protein kinase 9 (Homo sapiens) (P45984 whole entry, looked up): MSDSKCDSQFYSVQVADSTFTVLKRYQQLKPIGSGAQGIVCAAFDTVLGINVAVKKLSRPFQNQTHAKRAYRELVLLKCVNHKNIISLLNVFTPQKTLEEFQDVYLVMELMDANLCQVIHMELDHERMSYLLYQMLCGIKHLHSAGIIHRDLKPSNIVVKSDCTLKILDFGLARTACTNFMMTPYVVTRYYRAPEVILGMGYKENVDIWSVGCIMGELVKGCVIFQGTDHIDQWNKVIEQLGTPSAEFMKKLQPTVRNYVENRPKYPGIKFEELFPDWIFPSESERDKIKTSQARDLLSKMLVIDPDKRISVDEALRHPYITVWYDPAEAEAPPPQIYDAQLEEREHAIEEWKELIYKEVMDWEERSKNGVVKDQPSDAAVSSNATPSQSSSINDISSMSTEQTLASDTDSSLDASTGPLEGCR

`CO[C@@H]1[C@H](N(C)C(=O)CCC(=O)NCCC(=O)NCCC(=O)NCCC(N)=O)C[C@H]2O[C@]1(C)n1c3ccccc3c3c4c(c5c6ccccc6n2c5c31)C(=O)NC4`: the Activity was 100% in test [1]; 52% in test [2]; 100% in [3]; 46% in test [4]; 37% in [5]; 99% in test [6].

Consider `CO[C@@H]1[C@H](N(C)C(=O)CCC(=O)NCCC(=O)NCCC(=O)NCCC(=O)NCCC(=O)NCCC(=O)NCCC(=O)NCCC(=O)N[C@H]2CSSC[C@@H](C(=O)NCC(N)=O)NC(=O)CNC(=O)[C@H](Cc3ccccc3)NC(=O)[C@H](C(C)C)NC(=O)[C@H](CCCNC(=N)N)NC(=O)[C@H](Cc3ccccc3)NC(=O)[C@H](C(C)C)NC2=O)C[C@H]2O[C@]1(C)n1c3ccccc3c3c4c(c5c6ccccc6n2c5c31)C(=O)NC4` ({Staurosporine-Suc-βAla-βAla-βAla-βAla-βAla-βAla-βAla}-CVFRVFGCG-NH2; disulfide 1-8), for which the Activity was 4.6% in [7]; 100% in test [8]; 100% in test [9]; 89% in test [10]; 96% in [11]; 100% in test [12].

For the compound `CO[C@@H]1[C@H](N(C)C(=O)CCC(=O)NCCC(=O)NCCC(=O)NCCC(=O)NCCC(=O)NCCC(=O)NCCC(=O)NCCC(=O)N[C@H]2CNC(=O)C[C@@H](C(N)=O)NC(=O)CNC(=O)[C@H](Cc3ccccc3)NC(=O)[C@H](C(C)C)NC(=O)[C@H](CCCNC(=N)N)NC(=O)[C@H](Cc3ccccc3)NC(=O)[C@H](C(C)C)NC2=O)C[C@H]2O[C@]1(C)n1c3ccccc3c3c4c(c5c6ccccc6n2c5c31)C(=O)NC4` ({Staurosporine-Suc-βAla-βAla-βAla-βAla-βAla-βAla-βAla}-[Dap]VFRVFGD-NH2; lactam 1-8), the Activity turned out to be 100% in test [13]; 16% in [14]; 100% in [15]; 100% in [16]; 100% in test [17]; 100% in [18]. For the same compound, in test [19], the Activity worked out at 98%.
